Assay outcomes (PubChem BioAssay)
TRPC4 inh: inhibitors of mouse TRPC4 channel; Q9QUQ5; HEK293 TRPC4beta/mu-opioid, DAMGO-evoked Fluo4 calcium flux; active compounds read low; B-score at 10 µM; 300,000 compounds, 0.39% hits; AID 2247;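 active means B-score over 3 SD under the library average, no early fluorescence shift, positive overall ratio signal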
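System: stable TRPC4beta/mu-opioid receptor HEK293 cells; Dosing: single-point compound dosing; Measured by: Fluo4 Ca2+ flux fluorescence; Read-out basis: per-well B score of integrated baseline-normalized Fluo4 ratio.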
TRPC4 agonist: activators of mouse TRPC4 channel. HEK293 TRPC4beta/mu-opioid, Fluo4 calcium fluorescence; active compounds read high. 310,000 compounds, 0.49% hits. B-score at 10 µM. Q9QUQ5;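 active means B-score above 5 SD of library B-scores, and initial fluorescence ratio not above library mean plus 5 SD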;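 further: positive B-score marks a calcium rise read as TRPC4 activation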
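Assay system: HEK293 cells stably co-expressing mouse TRPC4beta and mu-opioid receptor / Timing: Fluo4 dye loading 45 min at room temperature, 110 s recording / Signal: Fluo4 calcium-sensitive dye fluorescence, kinetic, 1 Hz baseline / Read-out: integrated baseline-normalised fluorescence ratio, converted to per-well B score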
TRPC6 activator: activators of mouse TRPC6 channel. Q61143. HEK293-TRPC6 membrane potential dye fluorescence; active compounds read high. B-score at 10 µM. 310,000 compounds, 0.13% hits. AID 2550;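 active means B-score of the integrated fluorescence ratio above library mean plus 3 SD, and starting fluorescence ratio within library mean plus 5 SD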;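 further: higher score means more depolarization so channel activation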
Target sequence (Q61143 whole entry, looked up): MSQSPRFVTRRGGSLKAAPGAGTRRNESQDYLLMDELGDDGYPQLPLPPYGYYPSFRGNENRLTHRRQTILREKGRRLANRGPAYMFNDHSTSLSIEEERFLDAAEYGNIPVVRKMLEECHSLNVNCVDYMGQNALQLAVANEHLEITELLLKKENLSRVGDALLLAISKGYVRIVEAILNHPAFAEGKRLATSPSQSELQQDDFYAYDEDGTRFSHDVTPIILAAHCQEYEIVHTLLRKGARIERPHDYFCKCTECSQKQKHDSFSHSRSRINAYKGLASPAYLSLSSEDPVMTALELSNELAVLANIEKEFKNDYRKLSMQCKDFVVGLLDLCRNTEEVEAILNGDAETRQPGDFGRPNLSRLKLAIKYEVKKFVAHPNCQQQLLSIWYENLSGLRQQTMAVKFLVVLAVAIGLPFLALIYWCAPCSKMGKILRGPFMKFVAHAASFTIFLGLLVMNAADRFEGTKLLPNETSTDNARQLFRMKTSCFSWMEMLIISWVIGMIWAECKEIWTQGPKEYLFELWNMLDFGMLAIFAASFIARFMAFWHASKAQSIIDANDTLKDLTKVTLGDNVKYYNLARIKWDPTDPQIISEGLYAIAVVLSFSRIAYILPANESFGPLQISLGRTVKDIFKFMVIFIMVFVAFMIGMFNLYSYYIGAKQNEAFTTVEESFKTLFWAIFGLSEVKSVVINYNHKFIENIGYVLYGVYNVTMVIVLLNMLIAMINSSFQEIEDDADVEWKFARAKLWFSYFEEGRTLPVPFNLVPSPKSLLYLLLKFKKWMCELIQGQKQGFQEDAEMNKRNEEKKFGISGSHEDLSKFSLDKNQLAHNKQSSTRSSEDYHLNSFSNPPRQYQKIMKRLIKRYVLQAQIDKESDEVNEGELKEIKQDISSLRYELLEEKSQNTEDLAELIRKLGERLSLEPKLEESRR
TRPC4 PAM: TRPC4 (mouse) allosteric potentiation. B-score at 10 µM. Q9QUQ5. HEK293 TRPC4beta/mu-opioid, DAMGO EC20, Fluo-4 Ca2+ flux; active compounds read high. 310,000 compounds, 0.42% hits. AID 2227;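 active means B-score of calcium response area above 5 SD of library B-scores, with initial fluorescence ratio within 5 SD of library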;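 further: B-score of integrated fluorescence ratio over time as area under calcium response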
TRPC6 inhibitor: blocks the mouse TRPC6 cation channel. B-score at 10 µM. 310,000 compounds, 1.1% hits. HEK293-TRPC6, membrane potential dye, ACh-evoked depolarization; active compounds read low. AID 2553. Q61143;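 active means B-score under library mean minus 3 SD, initial fluorescence not abnormally high, positive integrated signal ratio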;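 further: B-score derived from integrated fluorescence ratio over the kinetic read; more negative B-score means stronger inhibition of depolarization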
The depositor's hits bear a star; i = inactive; ! = not active in a repeat. Only some compounds are listed: those with a hit (about 2.3% of all), similar ones and a draw of the others.

SMILES	TRPC4 inh	TRPC4 agonist	TRPC6 activator	TRPC4 PAM	TRPC6 inhibitor
CNCC[C@H](Oc1cccc2ccccc12)c1cccs1	i	i	i	i	-5.7*!
CCc1cc(C(=O)NCC(C)(C)N2CCOCC2)sc1C	i	i	i	i	i
COc1ccccc1-n1c(-c2ccccc2)c[nH]c1=S	i	i	i	i	i
O=C(COC(=O)c1cc2c(s1)CCCCC2)NC1CCS(=O)(=O)C1 (centres undefined)	i	i	i	88*	i
Cc1cc(CN2CCCC(C(=O)Nc3ccc(-c4nc5ccccc5[nH]4)cc3)C2)n[nH]1 (centres undefined)	-5*	i	i	i	i
Cn1c(N2CCN(C(=O)Nc3ccc(C(F)(F)F)cc3)CC2)nc2ccccc21	i	94*	i	i	i
CC(=O)Oc1c(C)cc(O)c2ccccc12	i	i	i	17*	i
Cc1ccc(S(=O)(=O)N2CCN(c3cc4c(cc3[N+](=O)[O-])n(C)c(=O)n4C)CC2)cc1	i	i	i	15*	i
Cc1cc(/C=N/NC(=O)c2cccc([N+](=O)[O-])c2)c(C)n1-c1ccc(Cl)cc1Cl	-6*	i	i	i	i
COC(=O)CSc1nnc(-c2sc3cc(OC)ccc3c2Cl)n1C	-6*	i	i	i	i
COc1ccc(OC2CCN(S(=O)(=O)c3cccc(F)c3)CC2)cc1	i	i	i	11*	i
S=C1NCCOCCOCCNC(=S)N2CCOCCOCCN1CCOCCOCC2	i	i	i	i	i
CCOc1ccc2nc(SCC(=O)N(CCOC)c3c(N)n(Cc4ccccc4)c(=O)[nH]c3=O)[nH]c2c1	i	i	i	i	i
Cc1cccc(C(=O)N2CCN(S(=O)(=O)N3CCCCCC3)CC2)c1	i	i	i	i	i
Cc1cc(C(=O)COc2cccnc2[N+](=O)[O-])c(C)n1Cc1cccs1	i	i	i	i	i
Cc1cc2nccc(-c3ccc(OCCCF)cc3)n2n1	i	i	i	i	i
CCOC(=O)N1CCc2c(sc3nc4n(c(=O)c23)N=C(c2ccc(OC)cc2)CS4)C1	i	i	i	i	i
COc1ccc(NC(=O)CN2CCC(n3c(C)nc4cc(F)ccc43)CC2)c(OC)c1	i	i	i	i	i
O=C1CCCc2ccccc2N1Cc1ccc(F)cc1	i	i	i	i	i
COc1cc(/C=C(/C#N)C(=O)c2c(C)[nH]c3ccccc23)ccc1OCC#N	i	i	i	10*	i
Cc1ccc(N2CCN(C(=O)c3ccccc3F)CC2)c(C)c1	-7*	i	i	i	i
Cc1nc(N2CCN(C(=O)c3cccs3)CC2)c2c3c(sc2n1)CCCC3	i	i	i	i	i
COc1ccc(-c2c(C)c3ccc(O)cc3oc2=O)cc1	i	i	i	i	i
CN(C)S(=O)(=O)N1CCC(CCCC2CCN(S(=O)(=O)N(C)C)CC2)CC1	i	i	i	23*	i
CC1CC(C)CN(CCCNC(=O)CCC(=O)N2CCOc3ccccc32)C1 (centres undefined)	i	73*	i	i	i
SMILES	TRPC4 inh	TRPC4 agonist	TRPC6 activator	TRPC4 PAM	TRPC6 inhibitor
O=C(CN1CCCCC1)N=Nc1c(O)[nH]c2ccccc12	-8*	i	i	i	i
COc1cc(/C=C2\S/C(=N/S(=O)(=O)c3ccc(C)cc3)NC2=O)c([N+](=O)[O-])cc1OC	i	i	i	i	i
Cc1cc(C)c(S(=O)(=O)NCCCn2ccnc2)c(C)c1	i	68*	i	i	i
O=C(Nc1nc2ccccc2s1)c1ccc(OCC2CCCO2)cc1 (centres undefined)	i	i	i	i	i
CCC(C)n1c(=O)c2sccc2n2c(CCCC(=O)N3CCC(C(N)=O)CC3)nnc12 (centres undefined)	i	i	i	i	i
C=CCNC(=O)/C(C#N)=C/c1ccc2c(c1)OCCO2	i	i	i	i	i
COc1ccccc1NC(=O)CCc1nnc2ccc(N3CCN(C)CC3)nn12	i	i	i	i	i
